Only some compounds are listed: those with a hit (about 1.9% of all), similar ones and a draw of the others.
Runt-CBFb FRET: inhibitors of human RUNX1 Runt domain binding to CBFb. 0.46% of 220,000 active. AID 1496. inhibition, % at 20 µM. Cerulean-Runt/Venus-CBFb FRET ratio 530/480, 1 h;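 active = inhibition over about 50% at 20 µM in the single-dose screen, limit read from the data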
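test system = Cerulean-Runt domain fusion protein, energy donor | probe or stimulus = Venus-CBFb binding partner, 100 nM | incubation = two 1 h room-temperature incubations shielded from light | detection = fluorescence energy transfer, 422 nm excitation, 530/480 nm emission | measure = loss of energy transfer signal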
Runt-SMMHC FRET: inhibitors of human RUNX1 Runt domain binding to CBFb-SMMHC; Q01196+Q13951; Cerulean-Runt/Venus-CBFb-SMMHC FRET ratio 530/480, 1 h; inhibition, % at 20 µM; 0.74% of 220,000 active;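 active = mean inhibition across duplicate retests at 20 µM reaching about 50%, limit read from the data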;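 note: inhibitors lower the FRET ratio by blocking Runt binding to CBFb-SMMHC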
Tb hexokinase: blocks Trypanosoma brucei hexokinase 1 activity; recombinant TbHK1, G6PDH-coupled NADH A340; inhibition, % at 10 µM; 0.11% of 220,000 active; AID 1430;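 active = inhibition of 50% or more in the single-dose primary screen; inactive = inhibition below 50%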
RanGTP-Imp inh: disruptors of Ran-importin-beta complex formation – biochemical, FRET, CFP-Ran, YFP-importin-beta, homogeneous, primary screen | cell-free CFP-Ran/YFP-importin-beta FRET ratio | inhibition, % (test concentration not listed) | 1.1% of 300,000 active | AID 2216;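 active = more than half of the replicate wells show a fall in the fluorescence ratio signal beyond about 16%, limit read from the data, passing the limit was not always enough; inconclusive = exactly half of the replicate wells pass the set limit; inactive = fewer than half of replicates pass the limit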
Hck Nef HTS: blocks Nef-activated human Hck kinase. P08631. Recombinant Hck-YEEI plus Nef, Z-Lyte FRET kinase assay. inhibition, % at 20 µM. 0.68% of 220,000 active. AID 463187;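 active = Hck-Nef kinase inhibition above about 50%, limit read from the data; inactive = inhibition below that limit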
Target sequence (P08631 whole entry, looked up): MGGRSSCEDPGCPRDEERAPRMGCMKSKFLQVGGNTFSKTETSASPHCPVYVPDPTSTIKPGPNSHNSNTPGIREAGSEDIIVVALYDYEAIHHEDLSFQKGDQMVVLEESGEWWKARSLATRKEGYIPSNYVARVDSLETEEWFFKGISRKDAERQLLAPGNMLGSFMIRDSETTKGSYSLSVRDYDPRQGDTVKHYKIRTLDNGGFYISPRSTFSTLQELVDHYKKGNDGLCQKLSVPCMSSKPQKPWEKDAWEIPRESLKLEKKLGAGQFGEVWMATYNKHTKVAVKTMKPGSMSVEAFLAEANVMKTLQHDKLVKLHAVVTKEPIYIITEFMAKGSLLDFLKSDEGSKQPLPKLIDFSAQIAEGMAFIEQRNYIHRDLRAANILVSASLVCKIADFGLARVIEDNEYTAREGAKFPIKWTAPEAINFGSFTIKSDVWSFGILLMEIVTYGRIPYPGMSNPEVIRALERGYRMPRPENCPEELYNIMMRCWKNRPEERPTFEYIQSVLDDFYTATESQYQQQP
Hits are given with their value; n = inactive; u = inconclusive; x = no result shown; + = active, no number; ! = not active in a repeat.

SMILES	Runt-CBFb FRET	Runt-SMMHC FRET	Tb hexokinase	RanGTP-Imp inh	Hck Nef HTS
O=C(C[n+]1ccc(/C=N/O)cc1)N(Cc1ccccc1)Cc1ccccc1	n	n	n	n	n
N#C/C(=C\c1c(Oc2ccccc2Cl)nc2ccccn2c1=O)C(=O)NC1CCS(=O)(=O)C1 (centres undefined)	x	x	x	91	x
CCOc1ccc(NC(=O)Cn2nnc(C(=O)NCc3ccc4c(c3)OCO4)c2N)cc1	x	x	x	n	x
O=S(=O)(N/N=C\c1ccc(-c2ccccc2Cl)o1)c1ccccc1	n	n	n	n	n
CCOc1ccccc1C(=O)NC(C(=O)Nc1cccnc1)C(C)C (centres undefined)	n	n	n	n	n
CC(C)C[C@H](NC(=O)N1CCn2c1nc1ccccc12)C(=O)NCc1ccccc1	x	x	x	n	x
CC(C)C[C@H](NC(=O)N1CCn2c1nc1ccccc12)C(=O)NCC1CCCO1 (some centres undefined)	x	x	x	20.7	x
CCC(=Cc1ccc(CC)cn1)CC	n	n	n	n	n
N#Cc1c(N)n(-c2ccc(O)cc2)c2nc3ccccc3nc12	n	n	n	u	n
Cc1ccc(N(C)S(=O)(=O)c2ccc3c(c2)CC(C)N3C(=O)C2CC2)cc1 (centres undefined)	x	x	x	51	x
Cc1ccc(C)c(OCCn2cc(/C=C(\C#N)C(=O)NCc3ccco3)c3ccccc32)c1	n	63.1	n	n	n
COc1cccc(C2C(C#N)=C(C)NC3=C2C(=O)CC(C)(C)C3)c1 (centres undefined)	n	55	n	n	n
N#C/C(=C\c1c(Oc2ccccc2F)nc2ccccn2c1=O)C(=O)NC1CCS(=O)(=O)C1 (centres undefined)	x	x	x	128	x
O=C(O)c1ccccc1SCc1csc(-c2ccccc2)n1	x	x	x	26.7	x
CCc1c(C)c2ccc(O)c(CN(C)C)c2oc1=O	n	131	n	n	59
COCc1ccc(CN2CCCC(C(=O)Nc3ccc(-c4cscn4)cc3)C2)o1 (centres undefined)	x	x	x	n	x
O=C(CN1C(=O)/C(=C2\SC(=S)N(C3CCS(=O)(=O)C3)C2=O)c2ccccc21)Nc1ccccc1 (centres undefined)	n	n	n	x	n
O=C(c1cc2c(=O)n3ccccc3nc2s1)N1CCc2ccccc2C1	n	81	n	n	n
CCCc1cc(=O)oc2c(CN(CC)CC)c(O)c(Cl)cc12	91	129	n	24	+
Cc1ccccc1NC(=O)CN1C(=O)S/C(=C\c2ccc(-c3cc(C(=O)O)ccc3C)o2)C1=O	n	n	n	n	n
Cc1ccc2cc(C#N)c(NCCNC(=S)NCCCN(C)C)nc2c1C	n	n	n	n	n
N#CC1=C(N)N2C(=C(C#N)C1c1ccccc1)Sc1ccccc12 (centres undefined)	n	n	n	u	n
CCOC(=O)c1sc(Nc2nc3c(OC)cccc3s2)cc1C	n	92	n	n	n
COc1ccccc1/C=N/n1c(N)c(C(=O)NC2CCCCC2)c2nc3ccccc3nc21	n	n	n	x	n
CCSC1=N/C(=C\c2ccc(C(=O)O)cc2)C(=O)S1	n	n	n	n	n
SMILES	Runt-CBFb FRET	Runt-SMMHC FRET	Tb hexokinase	RanGTP-Imp inh	Hck Nef HTS
O=C(Cn1cnc2ccccc21)N/N=C/c1cccs1	n	n	n	n	n
CC(C)CC1NC(=S)N(C2CCCCC2)C1=O (centres undefined)	n	n	n	n	n
COc1nccc(NCc2ccccc2)c1C#N	x	x	x	n	x
COCCCNC(=S)N1CCCN(c2nc3cc(C)ccc3cc2C#N)CC1	n	n	n	n	n
FC(F)(F)c1ccc(-c2noc(CN3CCCN(C4CCCCC4)CC3)n2)cc1	n	n	n	n	n
CCN(CC)c1ccc(C(=O)OCc2cc(=O)oc3cc(O)ccc23)cc1	50.4	119.3	n	n	n
CCOC(=O)c1cnc2ccc(C(=O)OC)cc2c1Nc1ccc(C(=O)O)cc1	n	n	n	n	n
CC(C)CCC1=NN(C(=O)c2ccco2)C(O)(C(F)(F)F)C1 (centres undefined)	n	n	n	n	n
CCCCNC(=O)c1cc2c(=O)n3cccc(C)c3nc2n(Cc2ccccc2)c1=N	n	62	n	188	n
COc1ccc(C2C(C#N)=C(C)NC3=C2C(=O)CC(C)(C)C3)cc1 (centres undefined)	n	n	n	n	n
Oc1ccc2ccccc2c1/C=N/n1cnnc1	66.7	115.5	n	n	n
Cn1c2ccccc2c2nnc(NN)nc21	n	n	n	n	n
CC(=O)Nc1c(S(=O)(=O)c2ccccc2)c2nc3ccccc3nc2n1Cc1ccccc1	n	73.1	n	23.2	n
COc1cccc2[nH]c(C(=O)NN)c(N)c12	n	n	n	n	n
COc1ccc(OCCn2cc(/C=C(\C#N)C(=O)NCc3ccco3)c3ccccc32)cc1	n	85.5	n	71.2	n
CCCn1nc(C(=O)Oc2ccc3c(C)cc(=O)oc3c2)c2ccccc2c1=O	n	88.4	n	n	n
Cc1nn(-c2ccccc2)c(C)c1NC(=O)COc1ccc(Br)cc1Cl	n	n	n	n	n
COc1ccc(/C=c2\s/c(=C(/C#N)C(=O)NCc3ccco3)n(-c3ccccc3)c2=O)cc1	n	n	n	82.9	n
CCOC(=O)c1c(C)nn(Cc2cccc(Cl)c2)c1N	70	n	n	n	n
Cc1cc(O)c(CN(C)C)c2c1C(=O)/C(=C/c1ccco1)O2	x	x	x	n	x
CC(=O)N1c2ccc(S(=O)(=O)N3CCC(C(=O)NCc4ccc(N(C)C)cc4)CC3)cc2CC1C (centres undefined)	x	x	x	67	x
COC(=O)CNC(=O)COC(=O)/C=C/c1cccs1	n	n	n	n	n
N#CC1=C(N)N2C(=C(C#N)C1c1ccc(Br)cc1)Nc1ccccc12 (centres undefined)	n	60	n	23	n
COc1ccc(-c2oc3ccccc3c2C(=O)Oc2ccccc2)cc1	x	x	x	n	x
O=C1C=C(NCc2ccccc2)CCC1	n	n	n	u	n
SMILES	Runt-CBFb FRET	Runt-SMMHC FRET	Tb hexokinase	RanGTP-Imp inh	Hck Nef HTS
COc1ccc(CCNC(=O)c2cnc3ccccn3c2=O)cc1	n	n	n	n	n
CC1CCCCN1CCCNc1ccc(C(CC(N)=O)NC(=O)Cc2cccc3ccccc23)cc1[N+](=O)[O-] (centres undefined)	x	x	x	30	x
Cc1cc(C)c(C(=O)N2CCC(N3CCC(C(=O)NC(C)C)CC3)CC2)o1	x	x	x	n	x
O=C1OC(c2ccc(Cl)cc2)=C/C1=C/c1cccnc1	x	x	x	n	x
Cc1cc2c3c(ccc(C)c3n1)N=CN2c1ccccc1	65	60	n	92	n
Cc1cc(C(C)C)n2c(nc3ccccc32)c1C#N	n	n	n	u	n
O=c1cc(CN2CCc3ccccc32)c2ccc(O)cc2o1	n	n	n	43.2	n
COc1cc2cc(C(=O)Nc3ccccc3)c(N)nc2cc1OC	n	n	n	29.1	n
COC(=O)C1=C2c3[nH]c4ccccc4c3CCN2C(=O)CC1	x	x	x	n	x
CCOC(=O)c1cc2c(=O)n3ccccc3nc2n(Cc2ccco2)c1=NC(=O)c1cccnc1	52	n	n	n	n
CC1(C)CC(=O)C=C(Nc2ccc(C(=O)O)cc2)C1	n	n	n	29	n
O=C(O)c1ccc(N/N=C/c2ccc(-c3ccccc3Cl)o2)cc1	n	81.2	n	54.2	66.7
